Test results reported in PMC4521672 (OncoTargets and therapy, 2015).
Where “and” joins values, the source holds several entries; their conditions need not be identical. Equal entries are not always repeated.

Columns and labels:
GSTA1 (GST-α) = target: T1, GSTA1 (GST-α) (Homo sapiens, UniProt P08263); assay: GST activity assay; assay type: biochemical; settings: read-out: IC50 for inhibition of formation of the CDNB-GSH conjugate in the presence of GST-α; GSTA1 5 μg/mL, pH 6.8, absorption at 355 nm
T1 sequence (P08263 1-222): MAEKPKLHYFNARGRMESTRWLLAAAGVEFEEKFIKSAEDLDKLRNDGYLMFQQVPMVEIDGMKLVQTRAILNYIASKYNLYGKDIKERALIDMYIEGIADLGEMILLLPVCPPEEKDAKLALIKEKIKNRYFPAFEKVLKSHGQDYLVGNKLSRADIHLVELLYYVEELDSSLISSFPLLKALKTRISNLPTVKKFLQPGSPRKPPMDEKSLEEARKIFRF
Method in brief: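 Recombinant human GSTA1 at 5 μg/mL in 0.1 M sodium phosphate, pH 6.8. GSH and CDNB were added from 2.5 mM and 7.5 mM stocks. Test compound was made as a 10 mM ethanol stock, then serially diluted to 10^-2–100 μM to compete with CDNB for conjugation to GSH. After 1–5 min, absorbance read at 355 nm, minus non-enzymatic conjugation. Triplicate runs; IC50 taken from dose–response curves.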

GSTP1 (GST-π) = GSTP1 (GST-π) (Homo sapiens, UniProt P09211); assay: GST activity assay; assay type: biochemical; settings: read-out: IC50 for inhibition of formation of the CDNB-GSH conjugate in the presence of GST-π; GSTP1 5 μg/mL, pH 6.8, absorption at 355 nm
C6 glioma tumor = assay: In vivo PET imaging of C6 glioma-bearing rat; design: species or system Sprague–Dawley rats; settings: dynamic PET 0-60 minutes post-injection, intravenous
Method in brief: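 Male Sprague–Dawley rats (8 weeks) stereotactically inoculated in the right hemisphere with 1.0×10^5 C6 cells. Tumours grew 2 weeks to 3–5 mm, with loci confirmed by MRI. Rats were anaesthetised with isoflurane in 200 mL/min oxygen and fitted with venous and arterial catheters. Imaged on a microPET R4 scanner; one tumour-bearing and one healthy rat were scanned.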

SMILES: C=C(CC)C(=O)c1ccc(OCC(=O)NCCCCF)c(Cl)c1Cl [FBuEA, fluorobutyl ethacrynic amide]
- IC50 (GSTA1 (GST-α)): 17.5 µM
- IC50 (GSTP1 (GST-π)): 6.02 µM and 6 µM

SMILES: Cc1cn([C@H]2C[C@H]([18F])[C@@H](CO)O2)c(=O)[nH]c1=O [[^18F]FLT, 3′-deoxy-3′-[^18F] fluorothymidine]
- Accumulation in C6 glioma tumor loci (PET) (C6 glioma tumor): tumor sites were targeted
